Assay results of several laboratories.
Lines come from different studies, so protocols differ.
Target: Ephrin type-B receptor 3 (EPHB3, Homo sapiens, UniProt P54753)

The remaining binding of `Cn1nc(C(F)(F)F)cc1-c1cnc(N2CCc3cc(S(=O)(=O)Nc4c(F)cc(Cl)cc4F)cc(N4CCCC4=O)c32)nc1` is reported as 95% (cell-free assay, competition with immobilised ligand; 1 µM).
For `Cc1cc(NC(=O)c2cccc3cc(-c4cccc5[nH]nc(N)c45)ccc23)ccc1F`, the activity vs control was 88% (enzyme activity, inhibitor; 0.1 µM).
The activity vs control of `COc1cc(/C=C/C(=O)CC(=O)/C=C/c2ccc(O)c(OC)c2)ccc1O` is reported as 93% (enzyme activity, inhibitor; 1 µM).
`Cc1ccc(Nc2nccc(N(C)c3ccc4c(C)n(C)nc4c3)n2)cc1S(N)(=O)=O` gave a remaining signal of 71.7% (cell-free assay; 0.5 µM).
For `CN1CCN(c2cnc3c(C4CCN(C(=O)c5ccc(OC(F)(F)F)cc5N)CC4)ncnc3c2)CC1`, the remaining binding was 100% (cell-free assay, competition with immobilised ligand; 1 µM).
The remaining activity of `Cn1c(=O)n(-c2ccc(C(C)(C)C#N)cc2)c2c3cc(-c4cnc5ccccc5c4)ccc3ncc21` is reported as 117% (enzyme activity, inhibitor; 10 µM).
For `COc1cc2ncnc(Nc3ccc(F)c(Cl)c3)c2cc1OCCCN1CCOCC1`, the remaining signal was 57.5% (cell-free assay; 0.5 µM).
For `CCCOc1ccc([C@H]2[C@H](C(=O)O)[C@@H](c3ccc4c(c3)OCO4)CN2CC(=O)Nc2c(CC)cccc2CC)cc1`, the remaining binding was 97% (cell-free assay, competition with immobilised ligand; 1 µM).
For `CN(c1ncccc1CNc1nc(Nc2ccc3c(c2)CC(=O)N3)ncc1C(F)(F)F)S(C)(=O)=O`, the inhibition was 41% (enzyme activity, inhibitor; 1 µM).
For `CNC(=O)c1cc(Oc2ccc(NC(=O)Nc3ccc(Cl)c(C(F)(F)F)c3)cc2)ccn1`, the inhibition was 38% (enzyme activity, inhibitor; 10 µM).
The remaining binding of `CC(C)CC(=O)N1CCc2nc(-c3ccc(Br)cc3)nc(N(C)Cc3ccccc3)c2C1` is reported as 100% (cell-free assay, competition with immobilised ligand; 0.1 µM).
The ΔTm of `COc1cc2nccc(Oc3ccc(NC(=O)Nc4ccc(F)cc4F)c(F)c3)c2cc1OC` is reported as 5 to 10 °C (thermal stability, DSF; 10 µM).
With `Cc1cnc(NC2CCOCC2)nc1-n1cnc(C(=O)NC(CN)c2cc(F)cc(Cl)c2)c1` (stereo not drawn) the remaining activity was 115% (enzyme activity, inhibitor, radiometric; 1 µM).
`COc1cc(Nc2cnc(C#N)c(O[C@H](C)CN(C)C)n2)ncc1-c1cnn(C)c1` has a remaining activity of 23% (enzyme activity, inhibitor, radiometric; 10 µM).
`COc1cc2ncnc(Nc3ccc(Oc4ccccc4)c(C)c3C)c2cc1OC` has an inhibition of 2% (enzyme activity, inhibitor; 1 µM).
`Cc1nc(C2CCN(C(=O)c3ccc(OC(F)(F)F)cc3N)CC2)c2ncc(N3CCN(C)CC3)cc2n1` has a remaining binding of 100% (cell-free assay, competition with immobilised ligand; 1 µM).
The remaining activity of `O=C(Nc1cnn(-c2csc(C(=O)NC3COC3)c2)c1)Nc1c(F)cccc1Cl` is reported as 96.5% (enzyme activity, inhibitor; 5 µM).
The remaining signal of `Cc1ccc(C(=O)Nc2ccc(CN3CCN(C)CC3)c(C(F)(F)F)c2)cc1C#Cc1cnc2cccnn12` is reported as 100% (cell-free assay; 23.5 nM).
The remaining signal of `Clc1ccc(Nc2nnc(Cc3ccncc3)c3ccccc23)cc1` is reported as 65.1% (cell-free assay; 0.5 µM).
The inhibition of `Cn1cncc1C1=CN(c2ncnc3[nH]cnc23)CCS1` is reported as 12.8% (enzyme activity, inhibitor, radiometric; 50 nM).
With `CCN(CC)CCNC(=O)c1c(C)[nH]c(/C=C2\C(=O)Nc3ccc(F)cc32)c1C` the inhibition was -5% (enzyme activity, inhibitor; 0.3 µM).
`CN(C(=O)c1ccccc1)c1cc(N(C)c2ccc3c(c2)CCc2ccc(C(=O)NCCN4CCOCC4)cc2C3=O)ccc1F` has a remaining binding of 94% (cell-free assay, competition with immobilised ligand; 1 µM).
The remaining activity of `CC(C)(C)C(=O)c1sc(NC2CCCCC2)nc1N` is reported as 94% (enzyme activity, inhibitor; 10 µM).
`CS(=O)(=O)N1CCCC(NC(=O)[C@H](CCC2CCCCC2)NC(=O)c2ccc(CNc3ncnc4c3nnn4-c3ccccc3)cc2)C1` (stereo partly drawn) has a remaining binding of 91% (cell-free assay, competition with immobilised ligand; 0.1 µM).
The remaining activity of `O=C(Nc1cnn(-c2csc(C(=O)NC3COC3)c2)c1)Nc1ccccc1Cl` is reported as 95.6% (enzyme activity, inhibitor; 5 µM).
The remaining activity of `Nc1nc(Nc2ccccc2)sc1C(=O)c1c(F)cccc1F` is reported as 59% (enzyme activity, inhibitor; 10 µM).
With `CC(C)(C)c1nc2c(s1)c1nc(N)ncc1c1ccc(NS(=O)(=O)c3c(F)cccc3F)c(F)c12` the remaining activity was 93% (enzyme activity, inhibitor, radiometric; 1 µM).
`CO[C@@H](C)c1c(Nc2ccc([C@H](N(C)C(=O)C3CCS(=O)(=O)CC3)C(F)(F)F)cc2)cnc2cc(Cl)nn12` has a remaining binding of 100% (cell-free assay, competition with immobilised ligand; 1 µM).
`Nc1ncnc2occ(-c3ccc(NC(=O)Nc4cc(C(F)(F)F)ccc4F)cc3)c12` gave a remaining signal of 0% (cell-free assay; 20 µM).
With `CCN(CC)c1ccc(C2=NNC(=O)CC2C)cc1[N+](=O)[O-]` (stereo not drawn) the remaining activity was 102% (enzyme activity, inhibitor; 10 µM).
